Experimental data reported in ChEMBL document CHEMBL1153527, “Discovery of a novel series of quinolone and naphthyridine derivatives as potential topoisomerase I inhibitors by scaffold modification” (J Med Chem, 2009).

Experiments:
Bel-7402 = assay: Cytotoxicity against human Bel7402 cells after 48 hrs by MTT assay; assay type: functional, cell-based; conditions: Bel-7402, 48 h
A2780 = assay: Cytotoxicity against human A2780 cells after 48 hrs by MTT assay; assay type: functional, cell-based; conditions: A2780, 48 h
KB = assay: Cytotoxicity against human KB cells after 48 hrs by MTT assay; assay type: functional, cell-based
MCF7 = assay: Cytotoxicity against estrogen receptor-positive human MCF7 cells expressing wild type p53 after 48 hrs by SRB assay; assay type: functional, cell-based; conditions: MCF7, 48 h
Procedure, shortened: (§1)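 Cell lines came from CCRC, Taiwan. Cells were seeded at about 5 × 10^3 per well and left overnight. They were then given serum-free medium containing 0-10 μM compound (0.08-10 μM serial dilutions) for 48 h at 37 °C. Cells were fixed with TCA (10% final), stained with SRB (0.4% final), and the dye was dissolved in 10 mM Tris with A515 read. IC50 was taken from a fitted log concentration-response curve.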

AGS = assay: Cytotoxicity against human AGS cells expressing wild type p53 after 48 hrs by SRB assay; assay type: functional, cell-based; procedure, shortened: as §1
[1] = Cytotoxicity against estrogen receptor-negative human […] cells expressing p53 mutant after 48 hrs by SRB assay; assay type: functional, cell-based; procedure, shortened: as §1
HT-29 = assay: Cytotoxicity against human HT-29 cells expressing p53 mutant after 48 hrs by SRB assay; assay type: functional, cell-based; conditions: HT-29, 48 h; procedure, shortened: as §1
PC-3 = assay: Cytotoxicity against p53-deficient human PC3 cells after 48 hrs by SRB assay; assay type: functional, cell-based; conditions: PC-3, 48 h; procedure, shortened: as §1
U-937 = assay: Cytotoxicity against human U937 cells expressing p53 mutant after 48 hrs by SRB assay; assay type: functional, cell-based; conditions: U-937, 48 h
[2] = Cytotoxicity against p53-deficient human Hep3B cells after 48 hrs by SRB assay; assay type: functional, cell-based, Hep 3B2; procedure, shortened: as §1
HepG2 = assay: Cytotoxicity against human HepG2 cells expressing wild type p53 after 48 hrs by SRB assay; assay type: functional, cell-based; conditions: HepG2, 48 h; procedure, shortened: as §1
HeLa = assay: Cytotoxicity against p53-deficient human HeLa cells after 48 hrs by SRB assay; assay type: functional, cell-based; procedure, shortened: as §1
A549 = assay: Cytotoxicity against human A549 cells expressing wild type p53 after 48 hrs by SRB assay; assay type: functional, cell-based; conditions: A549, 48 h; procedure, shortened: as §1
K562 = assay: Cytotoxicity against p53-deficient human K562 cells after 48 hrs by SRB assay; assay type: functional, cell-based; conditions: K562, 48 h
THP-1 = assay: Cytotoxicity against human THP1 cells expressing p53 mutant after 48 hrs by SRB assay; assay type: functional, cell-based; conditions: THP-1, 48 h

SMILES | IC50 (Bel-7402) [µM] | IC50 (A2780) [µM] | IC50 (KB) [µM] | GI50 (MCF7) [µM] | IC50 (MCF7) [µM] | GI50 (AGS) [µM] | IC50 (AGS) [µM] | GI50 [1] [µM] | IC50 [1] [µM] | GI50 (HT-29) [µM] | IC50 (HT-29) [µM] | GI50 (PC-3) [µM] | IC50 (PC-3) [µM] | IC50 (U-937) [µM] | GI50 [2] [µM] | IC50 [2] [µM] | GI50 (HepG2) [µM] | IC50 (HepG2) [µM] | GI50 (HeLa) [µM] | IC50 (HeLa) [µM] | other results
CCn1cc(-c2nc3ccccc3s2)c(=O)c2cc(F)c(N3CCNC(C)C3)c(F)c21 (stereo not given) | 15 | 9.8 | 24.3 |  |  |  |  |  |  |  |  |  |  |  |  |  |  |  |  |  | 
C[C@H]1COc2c(N3CCN(C)CC3)c(F)cc3c(=O)c(-c4nc5ccccc5s4)cn1c23 | 92.2 | 26.6 | 60.2 |  |  |  |  |  |  |  |  |  |  |  |  |  |  |  |  |  | 
CCn1cc(-c2nc3ccc([N+](=O)[O-])cc3s2)c(=O)c2cc(F)c(N3CCNC(C)C3)c(F)c21 (stereo not given) | 4.1 | 3.3 | 4.7 | > 10 | > 10 | 3.3 | 5.4 | 2.3 | 7.4 | 1 | 5 | 2.7 | 10 | > 10 | 0.6 | 1.4 | 0.9 | 3.6 | 1.7 | 9.9 | GI50 (A549): 1.5 µM; IC50 (A549): 7 µM; IC50 (K562): > 10 µM; IC50 (THP-1): > 10 µM
CCn1cc(-c2nc3ccc([N+](=O)[O-])cc3[nH]2)c(=O)c2cc(F)c(N3CCNCC3)nc21 | 10.8 | 12.4 | 22.4 |  |  |  |  |  |  |  |  |  |  |  |  |  |  |  |  |  | 
CCn1cc(-c2nc3ccc([N+](=O)[O-])cc3s2)c(=O)c2cc(F)c(N3CCNCC3)cc21 | 1.8 | 0.7 | 0.7 |  |  |  |  |  |  |  |  |  |  |  |  |  |  |  |  |  | 
CCn1cc(-c2nc3ccccc3s2)c(=O)c2cc(F)c(N3CCNCC3)nc21 | 2.4 | 2.7 | 2.4 |  |  |  |  |  |  |  |  |  |  |  |  |  |  |  |  |  | 
CCn1cc(-c2nc3ccc(N)cc3[nH]2)c(=O)c2cc(F)c(N3CCNCC3)nc21 | 93.3 | 42.3 | 30.1 | > 10 | > 10 | 6.7 | 9.2 | > 10 | > 10 | > 10 | > 10 | > 10 | > 10 | > 10 | > 10 | > 10 | > 10 | > 10 | > 10 | > 10 | GI50 (A549): 0.5 µM; IC50 (A549): > 10 µM; IC50 (K562): > 10 µM; IC50 (THP-1): 8.2 µM
CCn1cc(-c2nc3ccccc3[nH]2)c(=O)c2cc(F)c(N3CCNCC3)nc21 | 4.1 | 4.8 | 2 | 8.3 | 9.5 | 2.1 | 6.6 | 3.3 | 10 | > 10 | > 10 | > 10 | > 10 | > 10 | 3.7 | 7.8 | 6.8 | 9.1 | 6.4 | 10 | GI50 (A549): 4.9 µM; IC50 (A549): 7.8 µM; IC50 (K562): 9.1 µM; IC50 (THP-1): > 10 µM
CC[C@@]1(O)C(=O)OCc2c1cc1n(c2=O)Cc2cc3cc(O)ccc3nc2-1 [HYDROXYCAMPTOTHECIN] | 0.2 | 0.7 | 0.6 |  |  |  |  |  |  |  |  |  |  |  |  |  |  |  |  |  | 
CCn1cc(-c2nc3ccc([N+](=O)[O-])cc3s2)c(=O)c2cc(F)c(N3CCN(C)CC3)cc21 | 7.7 | 4.3 | 5.8 | > 10 | > 10 | 2.6 | 4.5 | > 10 | > 10 | > 10 | > 10 | 5.5 | 7.5 | > 10 | > 10 | > 10 | > 10 | > 10 | > 10 | > 10 | GI50 (A549): 4.7 µM; IC50 (A549): 10 µM; IC50 (K562): > 10 µM; IC50 (THP-1): > 10 µM
CCn1cc(-c2nc3ccc([N+](=O)[O-])cc3o2)c(=O)c2cc(F)c(Cl)cc21 | 1.8 |  | 0.5 |  |  |  |  |  |  |  |  |  |  |  |  |  |  |  |  |  | 
CCn1cc(-c2nc3ccccc3[nH]2)c(=O)c2cc(F)c(N3CCNC(C)C3)c(F)c21 (stereo not given) | 30.2 | 11.6 | 19.1 |  |  |  |  |  |  |  |  |  |  |  |  |  |  |  |  |  | 
CCn1cc(-c2nc3ccccc3s2)c(=O)c2cc(F)c(N3CCN(C)CC3)cc21 | 24 | 114 | 19 |  |  |  |  |  |  |  |  |  |  |  |  |  |  |  |  |  | 
CCn1cc(-c2nc3ccc([N+](=O)[O-])cc3o2)c(=O)c2cc(F)c(N3CCNCC3)nc21 | 3 |  | 1.8 | > 10 | > 10 | 2.3 | 4.4 | > 10 | > 10 | > 10 | > 10 | 5.8 | 9.8 | > 10 | > 10 | > 10 | > 10 | > 10 | > 10 | > 10 | GI50 (A549): 2.1 µM; IC50 (A549): 7.3 µM; IC50 (K562): > 10 µM; IC50 (THP-1): > 10 µM
